{"source": "ChEMBL document CHEMBL1151985", "about": "“Cytotoxic and antiplasmodial xanthones from Pentadesma butyracea” (J Nat Prod, 2009)", "key": {"Plasmodium falciparum": {"test_system": "Plasmodium falciparum", "assay": "Antiplasmodial activity […] against chloroquine-resistant Plasmodium falciparum FcB1 by [3H]hypoxanthine uptake", "type": "functional, organism-based", "settings": "FcB1/Columbia", "outline": "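P. falciparum cultured continuously and synchronized by 5% D-sorbitol lysis. Parasites incubated with compound for 48 h, with [3H]-hypoxanthine added 24 h before freezing. Plates freeze-thawed, harvested onto glass fibre filters, and incorporation read by beta counting. IC50 from linear least-squares regression; chloroquine as positive control.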"}, "MCF7": {"test_system": "MCF7", "assay": "Cytotoxicity against human MCF7 cells assessed as [3H]hypoxanthin incorporation after 24 to 72 hrs", "type": "functional, cell-based", "outline": "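MCF-7 cells kept as for the parasite culture but with 5% fetal calf serum in place of 5% human serum. Seeded at 2 × 10^4 cells/well, then exposed to compound. Growth read by [3H]-hypoxanthine incorporation after 24 and 72 h incubation, run as for the P. falciparum assay: plates frozen and thawed, harvested on glass fibre filters, beta-counted. IC50 from linear least-squares regression. Doxorubicin as positive control.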"}, "[1]": {"assay": "Ratio IC50 for human MCF7 cells to IC50 for chloroquine-resistant Plasmodium falciparum FcB1", "type": "functional"}}, "note": "Activity calls are given as the source filed them. No cut-off for these calls is given here.", "data": [{"smiles": "COc1c(O)cc2oc3cc(O)c(C/C=C(\\C)CCC=C(C)C)c(O)c3c(=O)c2c1CC=C(C)C", "note": "[BUTYRAXANTHONE A]", "values": [{"measurement": "IC50", "setting": "Plasmodium falciparum", "result": 3, "unit": "µg/mL"}, {"measurement": "IC50", "setting": "MCF7", "result": 3.5, "unit": "µg/mL"}, {"measurement": "Ratio IC50", "setting": "[1]", "result": 1.17}]}, {"smiles": "CC(C)=CCc1c(O)cc2oc3c(CC=C(C)C)c(O)c4c(c3c(=O)c2c1O)C=CC(C)(C)O4", "note": "[TOVOPHYLLINE A]", "values": [{"measurement": "IC50", "setting": "Plasmodium falciparum", "result": 2.8, "unit": "µg/mL"}, {"measurement": "IC50", "setting": "MCF7", "result": 2.6, "unit": "µg/mL"}, {"measurement": "Ratio IC50", "setting": "[1]", "result": 0.93}]}, {"smiles": "COc1c(O)cc2oc3cc(O)cc(O)c3c(=O)c2c1C/C=C(\\C)CCC=C(C)C", "note": "[RUBRAXANTHONE]", "values": [{"measurement": "IC50", "setting": "Plasmodium falciparum", "result": 3.4, "unit": "µg/mL"}, {"measurement": "IC50", "setting": "MCF7", "result": 2.6, "unit": "µg/mL"}, {"measurement": "Ratio IC50", "setting": "[1]", "result": 0.76}]}, {"smiles": "COc1c(O)cc2oc3cc4c(c(O)c3c(=O)c2c1CC=C(C)C)C=CC(C)(C)O4", "note": "[MANGOSTANIN]", "values": [{"measurement": "IC50", "setting": "Plasmodium falciparum", "result": "> 1.9", "unit": "µg/mL"}, {"measurement": "IC50", "setting": "MCF7", "result": 3.9, "unit": "µg/mL"}, {"measurement": "Ratio IC50", "setting": "[1]", "result": "<2.05"}]}, {"smiles": "COc1c(O)cc2oc3cc(O)c(CC=C(C)C)c(O)c3c(=O)c2c1CC=C(C)C", "note": "[MANGOSTIN]", "values": [{"measurement": "IC50", "setting": "Plasmodium falciparum", "result": 2.9, "unit": "µg/mL"}, {"measurement": "IC50", "setting": "MCF7", "result": 3.5, "unit": "µg/mL"}, {"measurement": "Ratio IC50", "setting": "[1]", "result": 1.21}]}, {"smiles": "COc1c(O)cc2oc3cc(O)cc(O)c3c(=O)c2c1CC=C(C)CCCC(C)(C)O", "note": "[BUTYRAXANTHONE D]", "values": [{"measurement": "IC50", "setting": "Plasmodium falciparum", "result": 10, "unit": "µg/mL"}, {"measurement": "IC50", "setting": "MCF7", "result": 1.3, "unit": "µg/mL"}, {"measurement": "Ratio IC50", "setting": "[1]", "result": "<0.13"}]}, {"smiles": "CC(C)=CCc1c(O)cc2oc3c(CC=C(C)C)c(O)c4c(c3c(=O)c2c1O)CC(O)C(C)(C)O4", "note": "(centres undefined)", "values": [{"measurement": "Activity", "setting": "MCF7", "result": "Active"}]}, {"smiles": "CC(C)=CCc1c(O)c(CC=C(C)C)c2oc3c(O)ccc(O)c3c(=O)c2c1O", "note": "[GARTANIN]", "values": [{"measurement": "IC50", "setting": "Plasmodium falciparum", "result": 3.1, "unit": "µg/mL"}, {"measurement": "IC50", "setting": "MCF7", "result": 1.2, "unit": "µg/mL"}, {"measurement": "Ratio IC50", "setting": "[1]", "result": 0.39}]}, {"smiles": "CCN(CC)CCCC(C)Nc1ccnc2cc(Cl)ccc12", "note": "(centres undefined) [CHLOROQUINE]", "values": [{"measurement": "IC50", "setting": "MCF7", "result": "> 100", "unit": "µg/mL"}]}, {"smiles": "CC(C)=CCc1c(O)cc2oc3c(CC=C(C)C)c(O)c(O)c(CC=C(C)C)c3c(=O)c2c1O", "note": "[GARCINONE E]", "values": [{"measurement": "IC50", "setting": "Plasmodium falciparum", "result": 2.8, "unit": "µg/mL"}, {"measurement": "IC50", "setting": "MCF7", "result": 1.5, "unit": "µg/mL"}, {"measurement": "Ratio IC50", "setting": "[1]", "result": 0.54}]}, {"smiles": "CC(C)=CCc1c(O)c(O)c(CC=C(C)C)c2c(=O)c3c(O)c4c(cc3oc12)OC(C)(C)C=C4", "note": "[BUTYRAXANTHONE B]", "values": [{"measurement": "IC50", "setting": "Plasmodium falciparum", "result": 2.7, "unit": "µg/mL"}, {"measurement": "IC50", "setting": "MCF7", "result": 3.3, "unit": "µg/mL"}, {"measurement": "Ratio IC50", "setting": "[1]", "result": 1.22}]}]}
